Reference: ChEMBL document CHEMBL1130190, “Thromboxane modulating agents. 3. 1H-imidazol-1-ylalkyl- and 3-pyridinylalkyl-substituted 3-[2-[(arylsulfonyl)amino]ethyl]benzenepropanoic acid derivatives as dual thromboxane synthase inhibitor/thromboxane receptor antagonists” (J Med Chem, 1997)

Key:
[1] = biological target: T1, Thromboxane A2 receptor (Rattus norvegicus) (UniProt P34978); experiment: Antagonist activity against TXA2 receptor measured by inhibition of U-46,619-induced contractions of rat aorta; type: functional, tissue-based
T1 sequence (whole entry): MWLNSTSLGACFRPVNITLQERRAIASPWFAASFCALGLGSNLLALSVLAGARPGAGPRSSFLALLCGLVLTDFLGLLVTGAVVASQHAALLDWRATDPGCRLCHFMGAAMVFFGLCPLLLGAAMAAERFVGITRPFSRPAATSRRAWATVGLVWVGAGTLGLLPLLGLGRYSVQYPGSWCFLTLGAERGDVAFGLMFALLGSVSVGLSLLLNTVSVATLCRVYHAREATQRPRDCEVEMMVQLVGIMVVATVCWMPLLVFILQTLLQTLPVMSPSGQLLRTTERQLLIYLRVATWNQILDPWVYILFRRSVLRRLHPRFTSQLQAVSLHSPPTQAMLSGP
Outline: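 Spirally cut rat aortic strips held under 1 g resting tension for isometric recording in Krebs-bicarbonate at 37 °C, oxygenated, equilibrated 2 h. Primed with U46619 for 10 min, washed, and rested 1 h. Cumulative U46619 (1–100 nM) contraction curves were run before and after 15 min compound exposure (1 h for footnoted entries) at several concentrations. Antagonism was derived from the shifted curves.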

[2] = biological target: T2, Thromboxane-A synthase (Homo sapiens, UniProt P24557); experiment: Activity against human platelet microsome Thromboxane synthase
T2 sequence (P24557 whole entry): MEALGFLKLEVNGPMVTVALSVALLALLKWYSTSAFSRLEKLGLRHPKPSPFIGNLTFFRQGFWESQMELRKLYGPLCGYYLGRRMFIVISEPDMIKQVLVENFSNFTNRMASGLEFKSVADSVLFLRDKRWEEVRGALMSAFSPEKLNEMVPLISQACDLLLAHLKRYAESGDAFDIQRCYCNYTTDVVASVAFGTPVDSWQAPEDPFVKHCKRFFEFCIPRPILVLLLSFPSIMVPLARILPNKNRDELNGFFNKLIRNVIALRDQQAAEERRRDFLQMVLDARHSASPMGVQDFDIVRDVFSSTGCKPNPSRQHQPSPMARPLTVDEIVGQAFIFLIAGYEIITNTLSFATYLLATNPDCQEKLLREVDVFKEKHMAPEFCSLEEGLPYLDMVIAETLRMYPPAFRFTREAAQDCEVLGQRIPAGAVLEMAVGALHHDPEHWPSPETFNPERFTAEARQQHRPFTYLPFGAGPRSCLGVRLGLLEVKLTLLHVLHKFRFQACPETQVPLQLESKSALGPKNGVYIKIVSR

SMILES	pA2 [1]	IC50 [2] [nM]
CC(c1cccnc1)c1cc(CCNS(=O)(=O)c2ccc(Cl)cc2)cc(CCC(=O)O)c1 (configuration not stated)	10.2	
Cc1c(Cn2ccnc2)c2cc(CCC(=O)O)ccc2n1CCNS(=O)(=O)c1ccc(F)cc1	8.8	
O=C(O)CCc1cccc(CCNS(=O)(=O)c2ccc(Cl)cc2)c1	8.71	
Cc1c(Cc2cccnc2)c2cc(CCC(=O)O)ccc2n1CCNS(=O)(=O)c1ccc(F)cc1	9.16	
O=C(O)CCc1cc(CCNS(=O)(=O)c2ccccc2)cc(Oc2cccnc2)c1	9.06	
O=C(O)CCc1cc(CCNS(=O)(=O)c2ccc(Cl)cc2)cc(Cn2ccnc2)c1	8.54	38
CC(O)(c1cccnc1)c1cc(CCNS(=O)(=O)c2ccc(Cl)cc2)cc(CCC(=O)O)c1 (configuration not stated)	9.07	
O=C(O)COc1ccc(CCNS(=O)(=O)c2ccccc2)cc1	7.09	
C=C(c1cccnc1)c1cc(CCNS(=O)(=O)c2ccc(Cl)cc2)cc(CCC(=O)O)c1	10	
O=C(O)CCc1cc(CCNS(=O)(=O)c2ccc(Cl)cc2)cc(Oc2cccnc2)c1	9.4	
O=C(O)CCn1cc(Cc2cccnc2)c2cc(NS(=O)(=O)c3ccc(F)cc3)ccc21	8.85	
O=C(O)CCc1cc(CCNS(=O)(=O)c2ccccc2)cc(Cn2ccnc2)c1	7.89	18
O=C(O)CCn1cc(Cn2ccnc2)c2cc(NS(=O)(=O)c3ccc(F)cc3)ccc21	8.2	

Results, then the compound that gave them:

pA2 [1]	IC50 [2] [nM]	SMILES
7.69	22	CN(C)S(=O)(=O)NCCc1cc(CCC(=O)O)cc(Cc2cccnc2)c1
9.44		O=C(O)CCc1cc(CCNS(=O)(=O)c2ccc(Br)cc2)cc(Cc2cccnc2)c1
7.8	27	O=C(O)CCc1cc(CCCS(=O)(=O)c2ccccc2)cc(Cc2cccnc2)c1
7.43	29	CCN(CC)S(=O)(=O)NCCc1cc(CCC(=O)O)cc(Cc2cccnc2)c1
7.71	29	CCCS(=O)(=O)NCCc1cc(CCC(=O)O)cc(Cc2cccnc2)c1
8.32	38	O=C(O)CCc1cc(CCNS(=O)(=O)Nc2ccc(Cl)cc2)cc(Cc2cccnc2)c1
7.96	22	O=C(O)CCc1cc(CCNC(=O)c2ccccc2)cc(Cc2cccnc2)c1
9.39		O=C(O)CCc1cc(CCNS(=O)(=O)c2ccc(Cl)cc2)cc(Cc2cccnc2)c1
7.81	43	O=C(O)CCc1cc(CCNS(=O)(=O)N2CCCCC2)cc(Cc2cccnc2)c1
< 6	48	O=C(O)CCc1cc(CCS(=O)(=O)c2ccccc2)cc(Cc2cccnc2)c1
8.1	39	CC(C)(C)CS(=O)(=O)NCCc1cc(CCC(=O)O)cc(Cc2cccnc2)c1
8.98	37	Cc1ccc(S(=O)(=O)NCCc2cc(CCC(=O)O)cc(Cc3cccnc3)c2)cc1
8.8	45	O=C(O)CCc1cc(CCNS(=O)(=O)c2ccccc2)cc(Cc2cccnc2)c1
8	22	O=C(O)CCc1cc(CCNS(=O)(=O)N2CCCC2)cc(Cc2cccnc2)c1
6.78	54	CN(CCc1cc(CCC(=O)O)cc(Cc2cccnc2)c1)S(=O)(=O)c1ccc(Cl)cc1
8.9	20	O=C(O)CCc1cc(CCNS(=O)(=O)c2ccc(F)cc2)cc(Cc2cccnc2)c1
7.81	43	O=C(O)CCc1cc(CCNS(=O)(=O)C2CCCCC2)cc(Cc2cccnc2)c1
